Activity calls are given as the source filed them. The calls are words filed in the database; no cut-off is given here.

For orientation: EC50 means the concentration needed to bring the measured effect to its halfway point. The term half-life denotes the time in which the quantity being followed falls by half. Lower therefore signals fast loss.

Data set [1] in a line: Inhibition of P-gp in human MES-SA/Dx5 cells assessed as potentiation of paclitaxel-induced cytotoxicity by measuring compound concentration required for reduction of paclitaxel IC50 by half after 72 hrs by MTT assay. In kind it is cell-based. To be noted: MES-SA/Dx5, 72 h.
For data set [2], the species on record is Homo sapiens. The experiment in a line: Inhibition of P-gp in human MES-SA/Dx5 cells assessed as potentiation of vinblastine-induced cytotoxicity by measuring fold reduction in vinblastine EC50 at 5 uM after 72 hrs by MTT assay relative to untreated control. In kind it is cell-based. Summed up:
(§1)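 MES-SA/Dx5 cells were seeded at 5×10^3 per well in complete RPMI-1640 and left 24 h at 37 °C, 5% CO2. Anticancer drug was added at 0.0001–100 µM final, with or without modulator at 5 µM (1% DMSO), for 72 h. Viability was read by MTT at 570 nm and survival % was blank-corrected against 1% DMSO controls. IC50s came from survival curves. Fold reversal = IC50 untreated / IC50 with modulator. Three independent experiments were run, reported as mean ± SD.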

Data set [3] is described as follows: Antioxidant activity assessed as DPPH radical scavenging activity. In kind it is functional. Background: DPPH is a stable violet radical that fades when it is reduced.
Data set [4] is filed under the species Homo sapiens. The experiment in a line: Inhibition of P-gp in human MES-SA/Dx5 cells assessed as potentiation of doxorubicin-induced cytotoxicity by measuring fold reduction in doxorubicin EC50 at 5 uM after 72 hrs by MTT assay relative to untreated control. Format: cell-based. Summed up: as §1
Data set [5] in a line: Half life in P-gp over-expressing human MES-SA/Dx5 cells up to 100 uM by HPLC analysis. Format: ADME, cell-based. Summed up:
(§2)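 MES-SA or MES-SA/Dx5 cells were incubated with compound for up to 48 h (0, 24, 48 h). Cell lysates were analysed by HPLC for intact compound and for released quercetin, and half-lives were derived from these measurements.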

A short description of data set [6]: Stability in human MES-SA cells assessed as reduction in quercetin release up to 100 uM by HPLC analysis. Format: ADME, cell-based. Summed up:
as §2

Data set [7] is filed under the species Homo sapiens. Put plainly: Inhibition of P-gp in human MES-SA/Dx5 cells assessed as potentiation of paclitaxel-induced cytotoxicity by measuring fold reduction in paclitaxel EC50 at 5 uM after 72 hrs by MTT assay relative to untreated control. In kind it is cell-based. Summed up: as §1
(Tetrazolium assays rely on reduction of a dye to a coloured formazan, in cell work by metabolically active cells.)

The species entered for data set [8] is Homo sapiens. Put plainly: Inhibition of P-gp in human MES-SA/Dx5 cells assessed as increase in doxorubicin accumulation at 5 uM after 30 mins by flow cytometry relative to control. Format: cell-based. A general note: A flow cytometer gives signals particle by particle.
Data set [9] in a line: Stability in P-gp over-expressing human MES-SA/Dx5 cells assessed as reduction in quercetin release up to 100 uM by HPLC analysis. Format: ADME, cell-based. A digest of the protocol:
as §2

Data set [10] can be described thus: Inhibition of P-gp in human MES-SA/Dx5 cells assessed as potentiation of actinomycin D-induced cytotoxicity by measuring compound concentration required for reduction of actinomycin D IC50 by half after 72 hrs by MTT assay. In kind it is cell-based. Conditions: MES-SA/Dx5, 72 h.
Data set [11] in a line: Inhibition of P-gp in human MES-SA/Dx5 cells assessed as potentiation of doxorubicin-induced cytotoxicity by measuring compound concentration required for reduction of doxorubicin IC50 by half after 72 hrs by MTT assay. In kind it is cell-based. Conditions: MES-SA/Dx5, 72 h.
Data set [12] is filed under the species Homo sapiens. Put plainly: Inhibition of P-gp in human MES-SA/Dx5 cells assessed as potentiation of actinomycin D-induced cytotoxicity by measuring fold reduction in actinomycin D EC50 at 5 uM after 72 hrs by MTT assay relative to untreated control. In kind it is cell-based. A digest of the protocol: as §1
Data set [13] in a line: Half life in human MES-SA cells up to 100 uM by HPLC analysis. Format: ADME, cell-based. A digest of the protocol: as §2
The species named for data set [14] is Homo sapiens. Put plainly: Activity at human P-gp expressed in membranes assessed as stimulation of P-gp ATPase activity at 100 uM after 40 mins in presence of MgATP by […] relative to control. Summed up: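 Human Pgp membrane, 25 µg, incubated at 37 °C with compound at 100 µM, alongside Na3VO4 (100 µM) and 0.1% DMSO solvent controls. Reaction was started with 5 mM MgATP and run 40 min at 37 °C. Leftover ATP was read as luciferase luminescence after 20 min at room temperature. Activity was taken as the luminescence drop relative to the Na3VO4 sample.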

Data set [15] can be described thus: Inhibition of P-gp in human MES-SA/Dx5 cells assessed as potentiation of vinblastine-induced cytotoxicity by measuring compound concentration required for reduction of vinblastine IC50 by half after 72 hrs by MTT assay. Format: cell-based. Conditions: MES-SA/Dx5, 72 h.

`O=C(O)CC[C@H](NCCOc1cc(O)c2c(=O)c(O)c(-c3ccc(O)c(O)c3)oc2c1)C(=O)O`: the EC50 was found to be 2.5 µM in data set [1], 2.7 µM in data set [10], 2.8 µM in data set [11] and 2.4 µM in data set [15]. The fold change (FC) was found to be 16.2 in the data set listed under Homo sapiens [2]; 22.3 in the data set listed under Homo sapiens [4]; 17.3 in the data set filed under Homo sapiens [7]; 2.1 in the data set filed under Homo sapiens [8]; 20.5 in the data set filed under Homo sapiens [12]; 2.8 in the data set listed under Homo sapiens [14]. In data set [3], the outcome was Active. Besides, the half-life in [5] and in data set [13] was 56 h throughout. Also, the Stability result in [6] and in data set [9] was “Stable” throughout.
On to `O=C(O)CC[C@H](NC(=O)COc1cc(O)c2c(=O)c(O)c(-c3ccc(O)c(O)c3)oc2c1)C(=O)O`, for which the EC50 in data set [1] was found to be 2.1 µM; in [10], 2.3 µM; in data set [11], 2.2 µM; in data set [15] it was 2.5 µM. Also, the fold change (FC) in the data set listed under Homo sapiens [2] was 26; in the data set listed under Homo sapiens [4], 25.6; in the data set filed under Homo sapiens [7] it was 34.6; in the data set filed under Homo sapiens [8], 2.3; in the data set listed under Homo sapiens [12] it was 48.4; in the data set listed under Homo sapiens [14], 3.1. Also, in data set [3], the result was Active. Moreover, the half-life in data set [5] and in [13] was 30 h throughout. In addition, the Stability entry in [6] and in [9] was “Stable” in each case.
In the case of `O=c1c(O)c(-c2ccc(O)c(O)c2)oc2cc(O)cc(O)c12`, the fold change (FC) in the data set listed under Homo sapiens [2] was 2.75; in the data set listed under Homo sapiens [4] it was 1.94; in the data set filed under Homo sapiens [7], 2.48; in the data set filed under Homo sapiens [12], 3.06. The result in [3] was Active.

The values are drawn from ChEMBL document CHEMBL3875214, “Quercetin-glutamic acid conjugate with a non-hydrolysable linker; a novel scaffold for multidrug resistance reversal agents through inhibition of P-glycoprotein” (Bioorg Med Chem, 2017).
